Laboratory results published in ChEMBL document CHEMBL4513216, “Probing the Open Global Health Chemical Diversity Library for Multistage-Active Starting Points for Next-Generation Antimalarials” (ACS Infect Dis, 2020).

Assay: Toxicity liver stage against HepG2, at 10uM
Assay type: cell-based
Design: test concentration 10 uM, cell line HepG2-A16-CD81EGFP
Conditions: human, HepG2-A16-CD81EGFP cells; read-out: INHIBITION
In short: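 Uninfected HepG2-A16-CD81EGFP cells, 3 × 10^3 per well, 1536-well, plated on prespotted compound at 10 μM final, parasite-free screening media added to match infected plates; puromycin 10 μM positive, DMSO 0.5% negative; run in parallel with 48 h PbLuc assay at 37 °C, 5% CO2; viability by CellTiter-Glo luminescence, normalized to controls.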

| SMILES | cytotoxicity at 10 µM [%] |
| --- | --- |
| Cc1cc(N2CCN(Cc3ccccc3)CC(O)C2)cc(C)n1 (centres undefined) | -17.4 |
| Cc1cccnc1CNCC1(O)CCCN(CC2CCC2)C1=O (centres undefined) | -5.51 |
| CCC(C(=O)NCCc1coc(-c2ccc(C)cc2)n1)N(C)C (centres undefined) | -1.13 |
| CC(=O)N[C@@H]1CN(c2nc(C(N)=O)cs2)C[C@H]1c1ccc(C)o1 | -41.2 |
| CN(C)C(=O)CS(=O)(=O)Cc1cc(Cl)c2c(c1)OCCCO2 | -5.08 |
| Cc1ccc(N2CCCc3sc(C(=O)NCc4ccncc4)nc32)nn1 | 14.6 |
| Cc1nc(CN2CCCC(c3cc(C(N)=O)[nH]n3)C2)oc1C (centres undefined) | -31.2 |
| CC(C(=O)NC1CCCC1)S(=O)(=O)Cc1noc(C(C)(C)C)n1 (centres undefined) | -9.41 |
| Cc1n[nH]c(C)c1C1CCCN1C(=O)CNC(=O)C(C)(C)C (centres undefined) | -29 |
| CC(C)[C@H](C)NC1CCN(c2ccc(-c3cscn3)cc2)CC1 | -50.8 |
| CCc1noc(CNC2CCCN(Cc3noc(C4CC4)n3)C2)n1 (centres undefined) | -25.6 |
| COCCn1cc2c(n1)C(CNCc1cccc(OC)c1)OCC2 (centres undefined) | -4.52 |
| CS(=O)(=O)NC[C@]12COC[C@H]1CN(C(=O)N1CCCC1)C2 | -109 |
| CC(C)n1cc(CN(Cc2ccsc2)CC2CCCO2)cn1 (centres undefined) | -7.89 |
| Cn1ccc(C(=O)NCc2ccc(N3CCOCC3)nc2)cc1=O | -14.3 |
| O=C(O)C1(Oc2ccc(Cl)cc2)CCN(C2CCOCC2)CC1 | 3.05 |
| CSc1ccc(NCC(=O)Nc2c(C)nn(C)c2C)cc1F | 10.7 |
| CC(C)c1nn(C)c(Cl)c1CNCc1cccnc1N(C)C | 10.7 |
| CC(C)Cc1cc(CN2C[C@@H]3CC[C@H]2CN(Cc2cscn2)C3)n[nH]1 | -2.03 |
| N#CCCN(Cc1ccco1)C(=O)C1CCCc2ccccc21 (centres undefined) | -4.27 |
| CCn1nc2c(cc1=O)CN(c1nc3ccccc3s1)CC2 | 7.5 |
| COCc1nc(C(=O)N2CCCCC2Cn2cccn2)cs1 (centres undefined) | -19.1 |

| SMILES | cytotoxicity at 10 µM [%] |
| --- | --- |
| c1cnc(-c2nc(CNC3CCc4ncnn4C3)cs2)nc1 (centres undefined) | -5.66 |
| Cc1cccc(CNC(Cc2ccsc2)c2nccs2)n1 (centres undefined) | 2.83 |
| COCCN(C)C(C(=O)O)c1ccc(F)c(Cl)c1 (centres undefined) | 12.2 |
| CC(C)c1ccc(CN2C(=O)C3(CCNCC3)Nc3ccccc32)cc1 | -9.81 |
| Cc1cc(CN(C)C2CCCN(Cc3noc(C)n3)C2)on1 (centres undefined) | -5.85 |
| CCOc1ccccc1C(=O)N(C)C(C)c1ccc(S(C)(=O)=O)cc1 (centres undefined) | 12.9 |
| Cc1cccc(C)c1OCCNC(=O)NC(C)c1nncn1C (centres undefined) | 7.8 |
| Cc1ncc(CN2CCCC2c2ccc(C(=O)NCc3ccoc3)s2)s1 (centres undefined) | -1.06 |
| NC(=O)CCn1cc(CNCCCc2csc(N)n2)c2ccccc21 | 3.1 |
| CC(C)c1cc(CNC(=O)Nc2cc(F)cc(N3CCCC3)c2)on1 | 1.57 |
| FC1(F)CCNCC12CCN(c1cccnc1)C2 (centres undefined) | 5.8 |
| Cc1nn(C)c(C)c1CC(=O)NCc1cccnc1OC1CCCC1 | -0.527 |
| CCc1c(C(=O)N2CCCN(C(C)=O)CC2)cnn1C(C)(C)C | -3.93 |
| Cc1cnn(CCC(=O)N2CCCN(c3ccccc3C#N)CC2)c1 | -2.85 |
| CN(Cc1nnc2n1CCC2)C(=O)c1ccc2c(c1)CCO2 | -9.33 |
| CCCc1nc(NCCCO)c2c(n1)c(C)nn2CC | 2.55 |
| CCc1ccccc1OCCN1C[C@@H](NS(C)(=O)=O)[C@H](C(C)C)C1 | -47.5 |
| O=C1NCC[C@]12CN(Cc1ccsc1)C[C@H]2c1ccccc1 | -142 |
| O=S(=O)(c1c(F)cccc1F)N1CCCC1c1nnc2n1CCCCC2 (centres undefined) | 11.2 |
| CN(C)C(C(=O)N1CCN(C(=O)c2ccc[nH]2)CC1)c1ccc(F)cc1 (centres undefined) | -5.19 |
| CCCn1nc(C)c(C(=O)N(C)[C@@H]2CC[C@@H](OC)[C@@H]2O)c1C | 4.36 |
| CCNC(c1ccc(F)cc1)c1cccnc1 (centres undefined) | 2.73 |

| SMILES | cytotoxicity at 10 µM [%] |
| --- | --- |
| CC(=O)N1CCC2(CCCN(C(=O)CCN3CCCCC3)C2)C1 (centres undefined) | 0.906 |
| CCN(C)c1ncnc2c1CCN(S(=O)(=O)c1ccccc1)CC2 | -106 |
| CC(C)Nc1nc(C(=O)Nc2ccccn2)cs1 | 5.15 |
| O=C1NCC(C(=O)Nc2ncc(Cc3ccc(F)cc3F)s2)N1 (centres undefined) | -4.01 |
| CCc1ccc(C2CCCN2C(=O)Cc2ccc(NC(C)=O)cc2)o1 (centres undefined) | -0.557 |
| Cc1cccnc1N1CCN(C(=O)C(C)n2ccnc2C(C)C)CC1 (centres undefined) | -10.3 |
| N#CCCCS(=O)(=O)NC1(c2cccc(Br)c2)CC1 | 2.99 |
| Cc1c(C(=O)N(C)C)cccc1N(C)S(C)(=O)=O | 8.19 |
| CC1CCCN(Cc2ccc(C(N)=O)cc2)C1 (centres undefined) | -10.4 |
| COCCc1noc(CN(C)c2nc(C)nc(C)c2C)n1 | 4.24 |
| CNc1cc(C)nc(C2CN(Cc3ccc(C)nc3)CCO2)c1 (centres undefined) | -2.29 |
| N#Cc1cn(CCN2CCc3ccccc3C2)c(=O)[nH]c1=O | 4.47 |
| Brc1ccc(NCc2ccc(Cn3ccnc3)cc2)nc1 | 21.8 |
| CCn1cc(CN2CCC(C3CCN(C)CC3)CC2)cc1C#N | -0.0399 |
| N#Cc1ccc(S(=O)(=O)NC(=O)COc2ccc3c(c2)CCC3)cc1 | -9.36 |
| Cc1cccc(CN2C[C@@H]3CN(C(=O)c4ccco4)C[C@@H]3C2=O)n1 | -0.42 |
| N#Cc1cc(C#N)c(SCCC(=O)Nc2ccc(F)cc2)nc1N | 4.89 |
| Cc1noc(C2CN(CC(=O)NCC3CCCO3)C2)n1 (centres undefined) | -2.56 |
| CN(CC(O)C1CC1)C(=O)c1ccc(-c2nc(C3CC3)n[nH]2)cc1 (centres undefined) | -5.09 |
| CN1C[C@H]2N(c3ncccn3)CCC[C@@]2(C(=O)NCC2CC2)C1 | -103 |
| CC(C)c1nc(CNc2ccc(CNS(C)(=O)=O)cc2)cs1 | 3.82 |
| Cc1noc(CNC(=O)N2CCN(c3nc(C)c(C)s3)CC2)n1 | -19.5 |

| SMILES | cytotoxicity at 10 µM [%] |
| --- | --- |
| CCn1ncnc1CN1CCC(CNC(=O)c2cccc(C)n2)C1 (centres undefined) | 8.57 |
| Cc1cccnc1CC(C)N(C)C(=O)c1cccs1 (centres undefined) | -1.02 |
| Cc1c(C(=O)NCCC(=O)N2CCOCC2)sc2ccc(F)cc12 | 4.5 |
| CCn1nc(C)c2nc(C(C)C)nc(NCCCO)c21 | 6.48 |
| O=C(C1CCOC1)N1CCC2(CCN(Cc3nccs3)CC2)CC1 (centres undefined) | -73.3 |
| CN(C)Cc1ccnc(C2CN(CCCc3ccccc3)CCO2)n1 (centres undefined) | -6.36 |
| COc1cc(NC(=O)c2cccc(N(C)C)c2)cc(OC)c1 | 0.03 |
| Cn1ccnc1CN1CCC2(COCCN(S(=O)(=O)C3CC3)C2)C1 (centres undefined) | 12.7 |
| COc1cc(CCC(=O)NC(C)C)ccc1OCC(F)(F)F | -4.24 |
| COc1ccccc1-n1nc(-c2ccco2)n(CC(=O)NC2CC2)c1=O | 0.355 |
| CSc1ccc(CN2CCCC3(CNC(=O)c4ccccc4O3)C2)cc1 (centres undefined) | 3.52 |
| CS(=O)(=O)Cc1ccc(NC(=O)c2cccnc2)cc1F | -1.53 |
| CC(C)CC(=O)N1CC(=O)c2sc(NCCc3ccccc3)nc2C1 | -0.501 |
| CNc1nc2cn(CCc3ccc(Cl)cc3)c(=O)c-2c[nH]1 | 5.2 |
| COc1ccnc(N2CCN(Cc3ncc(C(C)(C)C)o3)CC2)n1 | -7.2 |
| Cc1nccn1-c1ccc(NS(=O)(=O)c2cnn(C(C)C)c2)cn1 | -5.05 |
| Cc1nn(-c2ncnc3[nH]cnc23)c2c1C(C(C)C)CC(=O)N2 (centres undefined) | 10.8 |
| CCc1ccc(C(=O)NCCCC2(C3OCCO3)CCOCC2)cc1 | 15.6 |
| COc1coc(CN2CCCC3(CCC(=O)N(CC4CC4)C3)C2)cc1=O (centres undefined) | -34.4 |
| CC(C)(C)NC(=O)[C@@H]1Cc2ccccc2CN1Cc1cccs1 | -2.14 |
| Cc1ccc(C(=O)NCCS(=O)(=O)Cc2ccccc2)c(=O)[nH]1 | -5.96 |
| CC(C)(C)c1cnc(CN2CCN(c3ncccn3)CC2)o1 | -18.1 |

| SMILES | cytotoxicity at 10 µM [%] |
| --- | --- |
| CNC(=O)C1CCCN(C(=O)C2CCC2)C1 (centres undefined) | -4.47 |
| Cc1nn(C)cc1CN1CCc2nc3sccc3c(=O)n2CC1 | -1.87 |
| O=C(c1csc(-c2ncccn2)n1)N1CCCC1Cn1cccn1 (centres undefined) | 0.533 |
| CN(C)C(=O)CN1CC=C(c2cnn(Cc3ccccc3)c2)CC1 | -6.12 |
| O=C(C1CCOCC1)N1CCO[C@H]2[C@H](Oc3ccccn3)CC[C@@H]21 | -99.6 |
| CCc1noc(C)c1C(=O)Nc1cnn(CC(=O)NC2CCCC2)c1 | -3.08 |
| CCN1CC[C@]2(CN(C(=O)[C@H]3CCCO3)C[C@H]2c2ccccc2)C1=O | 5.98 |
| N#Cc1ccc(CN(CC(N)=O)Cc2cccc(F)c2)cc1 | -2.01 |
| COc1ccc2c(c1)OC1(CCN(Cc3ccc(C)cc3)CC1)CC2=O | 7.6 |
| O[C@@]1(c2ccccn2)CC[C@H]2CN(Cc3ccccn3)C[C@H]21 | -4.97 |
| Cc1noc(CN(Cc2ccc3c(c2)OCO3)Cc2ccc(C)o2)n1 | -0.194 |
| N#CCCN(CC(F)(F)F)C(=O)c1cc(-n2cccn2)ccn1 | 8.93 |
| CCC(NC(=O)c1cc(OC)c2c(c1)OCCO2)c1cccs1 (centres undefined) | -6.66 |
| COc1ccc2c(c1)CCCC2CC(=O)NCC(C)(C)C(=O)O (centres undefined) | -1.2 |
| Cc1c(F)cccc1S(=O)(=O)NCC(C)(C)CC(C)O (centres undefined) | -8.29 |
| O=C(c1cocn1)N1CCC[C@]2(C[C@@H](Oc3ncccc3F)CO2)C1 | 6.21 |
| CCCc1noc(C(C)S(=O)(=O)Cc2nc(C3CC3)no2)n1 (centres undefined) | -9.02 |
| Cc1nc(C)c(CCN2CCC(Oc3ccccc3F)CC2)s1 | 42.9 |
| Cn1ccnc1NC[C@@H]1CCC[C@@H]2CN(Cc3nccs3)C[C@@H]21 | 14 |
| Cc1ccc(O[C@@H]2C[C@H]3CN(C(=O)Cc4ccccn4)CCN3C2)cc1 | -59 |
| CCO[C@H]1CN(C(=O)c2ccc3c(c2)OCO3)[C@@H]2COC[C@H]12 | -130 |
